Data taken from ChEMBL document CHEMBL4402514, “Norepinephrine-Transporter-Targeted and DNA-Co-Targeted Theranostic Guanidines” (J Med Chem, 2020).
pIC50: −log10 of the molar value.

Tests used:
[1] = Stability in human serum assessed as intact compound level after 5 mins by HPLC analysis; type: ADME, cell-free; settings: read-out: Stability
Method in brief: (§1)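 Radioiodinated guanidines were incubated in mouse, human or pig serum and analyzed by radio-HPLC on a C18 column at 0.8 mL/min. The gradient was 0–95% CH3CN over 50 min, then 95% for 20 min. Intact compound was fitted to monoexponential degradation to give half-life. Values are average ± std err.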

[2] = Half life in mouse serum by HPLC analysis; type: ADME, cell-free; method in brief: as §1
[3] = Half life in pig serum by HPLC analysis; type: ADME, cell-free, Sus scrofa; method in brief: as §1
[4] = Drug uptake in human SK-N-SH cells assessed as level of 125I-incorporation into DNA incubated 1 hr followed by compound washout with non-radioactive medium/PBS and measured after 23 hrs by gamma counting method relative to control; type: ADME, cell-based
Method in brief: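 SK-N-SH cells exposed to the 125I-labelled guanidine for 1 h, then washed with nonradioactive medium and PBS. Cells were either processed at once (1 h) or given fresh nonradioactive medium and returned to the incubator for 23 h (24 h). Subcellular fractions (cytoplasm, DNA) were counted by γ-counter. Values are mean and SD, n ≥ 3.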

[5] = target: T1, Sodium-dependent noradrenaline transporter (Homo sapiens, UniProt P23975); assay: Substrate activity at NET in human SK-N-SH cells assessed as inhibition of drug uptake by measuring MIBG IC50 incubated for 1 hr in presence of nonradioactive MIBG at 37 degC by filtration based gamma counting method; type: cell-based
Method in brief: (§2)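 This was a cell-suspension competition assay. SK-N-SH cells in suspension were incubated with 125I-guanidine and graded nonradioactive MIBG, and uptake was read by filtration and γ-counting. Runs were done at 37 °C, or at 4 °C after cooling the cells on ice. The MIBG IC50 was estimated from the inhibition curves.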

[6] = target: T1, Sodium-dependent noradrenaline transporter; assay: Substrate activity at NET in human SK-N-SH cells assessed as inhibition of drug uptake by measuring MIBG IC50 incubated for 1 hr in presence of nonradioactive MIBG at 4 degC by filtration based gamma counting method; type: cell-based; method in brief: as §2
[7] = target: T1, Sodium-dependent noradrenaline transporter; assay: Substrate activity at NET in human BE(2)-C cells assessed as inhibition of drug uptake by measuring MIBG IC50 incubated for 1 hr in presence of nonradioactive MIBG at 37 degC by filtration based gamma counting method; type: cell-based
[8] = target: T1, Sodium-dependent noradrenaline transporter; assay: Substrate activity at NET in human BE(2)-C cells assessed as inhibition of drug uptake by measuring MIBG IC50 incubated for 1 hr in presence of nonradioactive MIBG at 4 degC by filtration based gamma counting method; type: cell-based
[9] = tested on: SK-N-SH; assay: Antiproliferative activity against human SK-N-SH cells assessed as extracellular concentration of 125I required to show 63% inhibition after 24 hrs; type: cell-based
Method in brief: (§3)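 D37 (63% kill) was estimated for SK-N-SH cells treated 24 h with IDG. It is expressed as extracellular (kBq/mL) or intracellular (mBq/cell) 125I. Survival was assessed by trypan blue and clonogenic assays. Values are average (std error).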

[10] = tested on: SK-N-SH; assay: Antiproliferative activity against human SK-N-SH cells assessed as intracellular concentration of 125I required to show 63% inhibition after 24 hrs; type: cell-based; method in brief: as §3
[11] = Drug level in human SK-N-SH cells DNA at 40 +/- 0.5 kBq/mL after 24 hrs by gamma counting method relative to control; type: ADME, cell-based
Method in brief: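 SK-N-SH cells were exposed 1 h to 125I compound (≈39–40 kBq/mL), then washed with nonradioactive medium and PBS. Cells were processed immediately (1 h) or re-incubated in fresh medium for 23 h (24 h). Cytoplasmic, nuclear and DNA fractions were gamma-counted.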

[12] = tested on: SK-N-SH; assay: Anticlonogenic activity against human SK-N-SH cells assessed as number of colonies at 40 +/- 0.5 kBq/mL kBq/mL after 1 hr by crystal violet staining based assay; type: functional
Method in brief: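 SK-N-SH cells exposed for 1 h to 125I-MIBG (39.3 ± 0.3 kBq/mL extracellular) or IDG (40 ± 0.5 kBq/mL). For the 1 h group, cells were washed with nonradioactive medium and PBS, harvested with trypsin and replated for the clonogenic assay. For the 24 h group, cells were washed, given fresh nonradioactive medium and incubated a further 23 h before plating. Colonies were counted.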

[13] = Drug level in tumor of NCR nu/nu mouse xenografted with human BE(2)-C cells at 0.33 +/- 0.05 MBq administered intratumorally after 24 hrs by gamma counting method; type: ADME, tissue-based, Neoplasm; settings: in vivo, other
Method in brief: (§4)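 Athymic Ncr nu/nu female and male mice bearing subcutaneous BE(2)-C xenografts received intratumor injections of the 125I agent. Tissues, tumor and blood were collected at 24 h and counted for radioactivity, expressed as %ID/g. Tumor-to-blood ratios were derived.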

[14] = Ratio of tumor to blood concentration in NCR nu/nu mouse xenografted with human BE(2)-C cells at 0.33 +/- 0.05 MBq administered intratumorally after 24 hrs by gamma counting method; type: ADME, tissue-based; settings: tumour, other; method in brief: as §4
[15] = tested on: BE(2)-C; assay: Antitumor activity against human BE(2)-C cells xenografted with NCR nu/nu mouse assessed as tumor volume at 8.4 +/- 0.3 mBq administered intratumorally after 1 day (reference value: 0.39 +/- 0.15 cm3); type: functional
Method in brief: (§5)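 Athymic Ncr nu/nu female and male mice bearing subcutaneous BE(2)-C xenografts were randomized by lottery into untreated control and treatment groups. Treatment was a single intratumor injection of 8.4 ± 0.3 MBq/mouse. Tumor volumes were followed to day 7 (controls) or day 14. Doubling times were calculated from day 0 to 7 and day 0 to 14. Values are average ± std err.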

[16] = tested on: BE(2)-C; assay: Antitumor activity against human BE(2)-C cells xenografted with NCR nu/nu mouse assessed as doubling time at 8.4 +/- 0.3 mBq administered intratumorally measured up to 7 days (reference value: 2.4 days); type: functional; method in brief: as §5
[17] = tested on: BE(2)-C; assay: Antitumor activity against human BE(2)-C cells xenografted with NCR nu/nu mouse assessed as tumor volume at 8.4 +/- 0.3 mBq administered intratumorally after 7 days; type: functional; method in brief: as §5
[18] = Toxicity in NCR nu/nu mouse xenografted with human BE(2)-C cells assessed as effect on hemoglobin level at 8.41 +/- 0.32 mBq measured up to 166 hrs
Method in brief: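 Athymic Ncr nu/nu female and male mice bearing subcutaneous BE(2)-C xenografts were randomized by lottery to untreated control or a single intratumor injection of 125I-guanidine (8.4 ± 0.3 MBq/mouse). Blood hemoglobin was measured in both groups and compared with the normal adult mouse range. Treated mice were terminated 14 days after injection.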

T1 sequence (P23975 whole entry): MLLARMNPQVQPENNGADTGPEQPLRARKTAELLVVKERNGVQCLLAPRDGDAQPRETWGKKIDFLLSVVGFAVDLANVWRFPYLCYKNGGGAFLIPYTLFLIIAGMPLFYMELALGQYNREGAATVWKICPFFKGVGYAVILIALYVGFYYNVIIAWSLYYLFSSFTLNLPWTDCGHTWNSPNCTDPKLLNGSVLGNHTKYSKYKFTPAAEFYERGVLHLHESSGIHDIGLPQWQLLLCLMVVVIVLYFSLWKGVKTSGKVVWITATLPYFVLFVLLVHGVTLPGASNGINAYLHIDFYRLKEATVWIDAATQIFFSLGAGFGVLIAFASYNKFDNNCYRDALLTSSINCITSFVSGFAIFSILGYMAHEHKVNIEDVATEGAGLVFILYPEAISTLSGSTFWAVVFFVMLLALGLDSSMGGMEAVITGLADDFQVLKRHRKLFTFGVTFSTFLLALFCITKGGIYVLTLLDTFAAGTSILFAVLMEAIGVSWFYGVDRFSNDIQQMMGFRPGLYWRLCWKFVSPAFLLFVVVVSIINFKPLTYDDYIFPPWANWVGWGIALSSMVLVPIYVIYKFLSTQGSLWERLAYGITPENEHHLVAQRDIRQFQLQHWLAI

**Q.** Which remaining at 5 min [1] does the source give for `N=C(N)NCCCCCC(=O)O[C@H]1C[C@H](n2cc([125I])c(=O)[nH]c2=O)O[C@@H]1CO` here?
**A.** 93%

**Q.** What about the half-life [2] of the same molecule?
**A.** 3.54 min

**Q.** And the half-life [3]?
**A.** 3.59 h

**Q.** What about the Drug uptake [4] of the same molecule?
**A.** > 97%

**Q.** What about the pIC50 [5] of the same molecule?
**A.** 4.45

**Q.** What about the pIC50 [6] of the same molecule?
**A.** 4.66

**Q.** What about the pIC50 [7] of the same molecule?
**A.** 4.54

**Q.** What about the pIC50 [8] of the same molecule?
**A.** 4.62

**Q.** And the Activity [9]?
**A.** 15.6 kBq/ml

**Q.** And the Activity [10]?
**A.** 1.2 mBq

**Q.** And the Drug uptake [11]?
**A.** > 97%

**Q.** And the Activity [12]?
**A.** 163

**Q.** What about the Drug uptake [13] of the same molecule?
**A.** 3.93 % ID/g

**Q.** And the Ratio [14]?
**A.** 161

**Q.** And the Activity [15]?
**A.** 0.42 cm3

**Q.** And the Time [16]?
**A.** 14.9 days

**Q.** What about the Activity [17] of the same molecule?
**A.** 0.54 cm3

**Q.** What about the Activity [18] of the same molecule?
**A.** Non-Toxic
